Source: publication PMC8753134 (Research and Practice in Thrombosis and Haemostasis, 2022)
Structures can show the parent of a compound that is named as a salt. Where two headings read alike, the source gives them in different places. Each block holds one molecule with its values, some of them ahead of it. No end group written: not given here.

Columns and labels:
[1] = cited from earlier work
[2] = tested on: FXIIa and PKa (contact activation-mediated BK formation); assay: Screening of serine protease inhibitors against artificial ex vivo BK formation; assay type: biochemical, human; conditions: citrate plasma; for BK levels after 4.5 hours: 4.5 hours after sampling, n = 3
Method in brief: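 Fresh blood in citrate, with serine protease inhibitors present singly (e.g., 2 mM AEBSF), then combinations of the most promising; uninhibited plasma as reference. BK was quantified by in-house LC-MS/MS immediately (reference value) and up to 4.5 h after sampling, given as relative abundance. Samples were analysed directly without long-term storage.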

[3] = assay type: in vitro ADME, human; conditions: spiked 1 ng/mL, 3 hours after sampling, absence of inhibitor, n = 3

Molecule: RPPGF [BK‐(1‐5), Bradykinin 1–5]
half-life ([1]; inactive metabolite): ≈ 90 minutes

Molecule: hexadimethrine bromide [HDMB]
BK level as % of uninhibited plasma ([2]; tube prespiked with inhibitor, n = 3, LC-MS/MS): 0.4%

change of spiked plasma kinin level [3]: −65.7%
Molecule: RPPGFSP [BK‐(1‐7), Bradykinin 1–7]

Molecule: RPPGFSPFR [BK, Bradykinin]
half-life [1]: < 1 min

change of spiked plasma kinin level [3]: −100%
Molecule: NCCCC[C@H](N)C(=O)N[C@@H](CCCN=C(N)N)C(=O)N1CCC[C@H]1C(=O)N1CCC[C@H]1C(=O)NCC(=O)N[C@@H](Cc1ccccc1)C(=O)N[C@@H](CO)C(=O)N1CCC[C@H]1C(=O)N[C@@H](Cc1ccccc1)C(=O)N[C@@H](CCCN=C(N)N)C(=O)O [KBK, Kallidin]
half-life [1]: < 1 min

Molecule: N=C(N)c1ccc2cc(OC(=O)c3ccc(N=C(N)N)cc3)ccc2c1 [nafamostat, nafamostat mesylate]
BK levels after 4.5 hours [2]: BK levels were increased

Molecule: CC(=O)N[C@@H](CC(C)C)C(=O)N[C@@H](CC(C)C)C(=O)N[C@H](C=O)CCCNC(=N)N [leupeptin, leupeptin hemisulfate]
BK levels after 4.5 hours [2]: BK levels were increased
